Experiments:
RXF 393 = assay: Antiproliferative activity against human RXF 393 cells assessed as cell growth at 10 uM incubated for 48 hrs by SRB assay relative to control; assay type: functional; conditions: read-out: Activity
Procedure, shortened: (§1)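 Single-concentration screen at 10 μM run by NCI on its NCI-60 human tumour panel (blood, lung, colon, CNS, melanoma, ovary, kidney, prostate, breast), following the NCI-60 published methodology. Read-out is growth percent relative to untreated cells.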

Histone deacetylase 1 = Histone deacetylase 1 (Homo sapiens, UniProt Q13547); assay: Inhibition of HDAC1 (unknown origin) using Fluor de lys as substrate by fluorescence based analysis
Sequence of Histone deacetylase 1 (Q13547 whole entry): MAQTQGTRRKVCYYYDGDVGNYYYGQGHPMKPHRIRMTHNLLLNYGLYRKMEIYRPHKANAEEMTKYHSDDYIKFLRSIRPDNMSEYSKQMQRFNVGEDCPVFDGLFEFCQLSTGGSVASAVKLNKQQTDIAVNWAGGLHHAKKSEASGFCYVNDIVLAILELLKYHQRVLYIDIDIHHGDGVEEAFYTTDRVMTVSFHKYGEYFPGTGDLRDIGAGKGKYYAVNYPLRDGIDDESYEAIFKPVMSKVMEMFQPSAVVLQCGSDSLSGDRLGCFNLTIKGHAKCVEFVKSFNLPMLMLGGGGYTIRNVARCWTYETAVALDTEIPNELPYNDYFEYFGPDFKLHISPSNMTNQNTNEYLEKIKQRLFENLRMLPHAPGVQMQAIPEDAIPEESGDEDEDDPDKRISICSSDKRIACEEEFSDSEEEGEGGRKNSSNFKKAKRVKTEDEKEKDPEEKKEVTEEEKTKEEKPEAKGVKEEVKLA

UACC-62 = assay: Antiproliferative activity against human UACC-62 cells assessed as cell growth at 10 uM incubated for 48 hrs by SRB assay relative to control; assay type: functional; conditions: read-out: Activity
Procedure, shortened: (§2)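 NCI-60 single-dose screen: compounds tested at 10 μM, and growth percent of each cell line calculated. The full method follows the NCI DTP protocol.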

SW-620 = assay: Antiproliferative activity against human SW620 cells assessed as cell growth at 10 uM incubated for 48 hrs by SRB assay relative to control; assay type: functional; conditions: read-out: Activity; procedure, shortened: as §2
Histone deacetylase 8 = target: T1, Histone deacetylase 8 (Homo sapiens, UniProt Q9BY41); assay: Inhibition of HDAC8 (unknown origin) using Fluor de lys as substrate by fluorescence based analysis
T1 sequence (Q9BY41 whole entry): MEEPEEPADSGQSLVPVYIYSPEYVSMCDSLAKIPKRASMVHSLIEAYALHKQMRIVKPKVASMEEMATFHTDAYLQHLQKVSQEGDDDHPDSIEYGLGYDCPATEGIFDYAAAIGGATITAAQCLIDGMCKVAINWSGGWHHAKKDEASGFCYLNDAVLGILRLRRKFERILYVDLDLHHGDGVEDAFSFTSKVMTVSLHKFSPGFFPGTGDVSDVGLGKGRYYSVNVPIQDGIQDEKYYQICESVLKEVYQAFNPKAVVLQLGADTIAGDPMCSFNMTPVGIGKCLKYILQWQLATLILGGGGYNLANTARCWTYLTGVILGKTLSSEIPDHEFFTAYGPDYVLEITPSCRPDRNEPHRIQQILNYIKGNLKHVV

Hs-578T = assay: Antiproliferative activity against human Hs-578T cells assessed as cell growth at 10 uM incubated for 48 hrs by SRB assay relative to control; assay type: functional; conditions: read-out: Activity; procedure, shortened: as §1
786-0 = assay: Antiproliferative activity against human 786-0 cells assessed as cell growth at 10 uM incubated for 48 hrs by SRB assay relative to control; assay type: functional; conditions: read-out: Activity; procedure, shortened: as §1
SF-539 = assay: Antiproliferative activity against human SF-539 cells assessed as cell growth at 10 uM incubated for 48 hrs by SRB assay relative to control; assay type: functional; conditions: read-out: Activity; procedure, shortened: as §1
SR = assay: Antiproliferative activity against human SR cells assessed as cell growth at 10 uM incubated for 48 hrs by SRB assay relative to control; assay type: functional; conditions: read-out: Activity; procedure, shortened: as §2
HL-60 = assay: Antiproliferative activity against human HL-60 cells assessed as cell growth at 10 uM incubated for 48 hrs by SRB assay relative to control; assay type: functional; conditions: read-out: Activity; procedure, shortened: as §1
OVCAR-5 = assay: Antiproliferative activity against human OVCAR-5 cells assessed as cell growth at 10 uM incubated for 48 hrs by SRB assay relative to control; assay type: functional; conditions: read-out: Activity; procedure, shortened: as §1
MDA-MB-435 = assay: Antiproliferative activity against human MDA-MB-435 cells assessed as cell growth at 10 uM incubated for 48 hrs by SRB assay relative to control; assay type: functional; conditions: read-out: Activity; procedure, shortened: as §1
NCI/ADR-RES = assay: Antiproliferative activity against human NCI/ADR-RES cells assessed as cell growth at 10 uM incubated for 48 hrs by SRB assay relative to control; assay type: functional; conditions: read-out: Activity; procedure, shortened: as §1
SK-OV-3 = assay: Antiproliferative activity against human SK-OV-3 cells assessed as cell growth at 10 uM incubated for 48 hrs by SRB assay relative to control; assay type: functional; conditions: read-out: Activity; procedure, shortened: as §2
K562 = assay: Antiproliferative activity against human K562 cells assessed as cell growth at 10 uM incubated for 48 hrs by SRB assay relative to control; assay type: functional; conditions: read-out: Activity; procedure, shortened: as §1
CAKI-1 = assay: Antiproliferative activity against human CAKI-1 cells assessed as cell growth at 10 uM incubated for 48 hrs by SRB assay relative to control; assay type: functional; conditions: read-out: Activity; procedure, shortened: as §1
NCI-H460 = assay: Antiproliferative activity against human NCI-H460 cells assessed as cell growth at 10 uM incubated for 48 hrs by SRB assay relative to control; assay type: functional; conditions: read-out: Activity; procedure, shortened: as §1
BT-549 = assay: Antiproliferative activity against human BT-549 cells assessed as cell growth at 10 uM incubated for 48 hrs by SRB assay relative to control; assay type: functional; conditions: read-out: Activity; procedure, shortened: as §1
NCI-H522 = assay: Antiproliferative activity against human NCI-H522 cells assessed as cell growth at 10 uM incubated for 48 hrs by SRB assay relative to control; assay type: functional; conditions: read-out: Activity; procedure, shortened: as §1
KM12 = assay: Antiproliferative activity against human KM12 cells assessed as cell growth at 10 uM incubated for 48 hrs by SRB assay relative to control; assay type: functional; conditions: read-out: Activity; procedure, shortened: as §1
MCF7 = assay: Antiproliferative activity against human MCF7 cells assessed as cell growth at 10 uM incubated for 48 hrs by SRB assay relative to control; assay type: functional; conditions: read-out: Activity; procedure, shortened: as §1
OVCAR-3 = assay: Antiproliferative activity against human OVCAR-3 cells assessed as cell growth at 10 uM incubated for 48 hrs by SRB assay relative to control; assay type: functional; conditions: read-out: Activity; procedure, shortened: as §1
NCI-H23 = assay: Antiproliferative activity against human NCI-H23 cells assessed as cell growth at 10 uM incubated for 48 hrs by SRB assay relative to control; assay type: functional; conditions: read-out: Activity; procedure, shortened: as §1
SF-268 = assay: Antiproliferative activity against human SF-268 cells assessed as cell growth at 10 uM incubated for 48 hrs by SRB assay relative to control; assay type: functional; conditions: read-out: Activity; procedure, shortened: as §1
HOP-92 = assay: Antiproliferative activity against human HOP-92 cells assessed as cell growth at 10 uM incubated for 48 hrs by SRB assay relative to control; assay type: functional; conditions: read-out: Activity; procedure, shortened: as §1
SNB-75 = assay: Antiproliferative activity against human SNB-75 cells assessed as cell growth at 10 uM incubated for 48 hrs by SRB assay relative to control; assay type: functional; conditions: read-out: Activity; procedure, shortened: as §2
ACHN = assay: Antiproliferative activity against human ACHN cells assessed as cell growth at 10 uM incubated for 48 hrs by SRB assay relative to control; assay type: functional; conditions: read-out: Activity; procedure, shortened: as §1
EKVX = assay: Antiproliferative activity against human EKVX cells assessed as cell growth at 10 uM incubated for 48 hrs by SRB assay relative to control; assay type: functional; conditions: read-out: Activity; procedure, shortened: as §1
UO-31 = assay: Antiproliferative activity against human UO-31 cells assessed as cell growth at 10 uM incubated for 48 hrs by SRB assay relative to control; assay type: functional; conditions: read-out: Activity; procedure, shortened: as §2
DU-145 = assay: Antiproliferative activity against human DU-145 cells assessed as cell growth at 10 uM incubated for 48 hrs by SRB assay relative to control; assay type: functional; conditions: read-out: Activity; procedure, shortened: as §1
SK-MEL-2 = assay: Antiproliferative activity against human SK-MEL-2 cells assessed as cell growth at 10 uM incubated for 48 hrs by SRB assay relative to control; assay type: functional; conditions: read-out: Activity; procedure, shortened: as §1
CCRF-CEM = assay: Antiproliferative activity against human CCRF-CEM cells assessed as cell growth at 10 uM incubated for 48 hrs by SRB assay relative to control; assay type: functional; conditions: read-out: Activity; procedure, shortened: as §1
Malme-3M = assay: Antiproliferative activity against human Malme-3M cells assessed as cell growth at 10 uM incubated for 48 hrs by SRB assay relative to control; assay type: functional; conditions: read-out: Activity; procedure, shortened: as §1
RPMI-8226 = assay: Antiproliferative activity against human RPMI-8226 cells assessed as cell growth at 10 uM incubated for 48 hrs by SRB assay relative to control; assay type: functional; conditions: read-out: Activity; procedure, shortened: as §1

With O=C1CN(Cc2ccc(C(=O)NO)cc2)C(=O)[C@@H](Cc2c[nH]c3ccccc23)N1 the growth at 10 µM (RXF 393) was 105%, the IC50 (Histone deacetylase 1) was 8.02 µM and the growth at 10 µM (UACC-62) was 95.5%. It also gave a growth at 10 µM (SW-620) of 103%, an IC50 (Histone deacetylase 8) of 0.513 µM and a growth at 10 µM (Hs-578T) of 104%. It also gave a growth at 10 µM (786-0) of 83%, a growth at 10 µM (SF-539) of 107% and a growth at 10 µM (SR) of 115%. For the same compound, the growth at 10 µM (HL-60) was 126%, the growth at 10 µM (OVCAR-5) was 107% and the growth at 10 µM (MDA-MB-435) was 102%. It also gave a growth at 10 µM (NCI/ADR-RES) of 104%, a growth at 10 µM (SK-OV-3) of 96.5% and a growth at 10 µM (K562) of 100%. It also gave a growth at 10 µM (CAKI-1) of 93.8%, a growth at 10 µM (NCI-H460) of 104% and a growth at 10 µM (BT-549) of 98.2%. It also gave a growth at 10 µM (NCI-H522) of 96.7%, a growth at 10 µM (KM12) of 102% and a growth at 10 µM (MCF7) of 96.7%. For the same compound, the growth at 10 µM (OVCAR-3) was 104%, the growth at 10 µM (NCI-H23) was 101% and the growth at 10 µM (SF-268) was 99.3%. It also gave a growth at 10 µM (HOP-92) of 104%, a growth at 10 µM (SNB-75) of 94.5% and a growth at 10 µM (ACHN) of 104%. It also gave a growth at 10 µM (EKVX) of 106%, a growth at 10 µM (UO-31) of 91.1% and a growth at 10 µM (DU-145) of 107%. It also gave a growth at 10 µM (SK-MEL-2) of 113%, a growth at 10 µM (CCRF-CEM) of 103% and a growth at 10 µM (Malme-3M) of 94.6%. For the same compound, the growth at 10 µM (RPMI-8226) was 104%.

Work on O=C(NO)c1ccc(CN2CC(=O)N(Cc3ccccc3)[C@H](Cc3ccccc3)C2=O)cc1 yielded a growth at 10 µM (RXF 393) of 86%, an IC50 (Histone deacetylase 1) of 9.64 µM and a growth at 10 µM (UACC-62) of 87.5%. The growth at 10 µM (SW-620) was 94.1%, the IC50 (Histone deacetylase 8) was 0.145 µM and the growth at 10 µM (Hs-578T) was 82%. For the same compound, the growth at 10 µM (786-0) was 94.8%, the growth at 10 µM (SF-539) was 87.3% and the growth at 10 µM (SR) was 63.5%. It also gave a growth at 10 µM (HL-60) of 102%, a growth at 10 µM (OVCAR-5) of 97.8% and a growth at 10 µM (MDA-MB-435) of 91.3%. For the same compound, the growth at 10 µM (NCI/ADR-RES) was 94.5%, the growth at 10 µM (SK-OV-3) was 90.4% and the growth at 10 µM (K562) was 76.4%. For the same compound, the growth at 10 µM (CAKI-1) was 96.5%, the growth at 10 µM (NCI-H460) was 81.6% and the growth at 10 µM (BT-549) was 103%. For the same compound, the growth at 10 µM (NCI-H522) was 69.8%, the growth at 10 µM (KM12) was 86.9% and the growth at 10 µM (MCF7) was 82.9%. The growth at 10 µM (OVCAR-3) was 79.7%, the growth at 10 µM (NCI-H23) was 86.7% and the growth at 10 µM (SF-268) was 96.5%. For the same compound, the growth at 10 µM (HOP-92) was 102%, the growth at 10 µM (SNB-75) was 69.4% and the growth at 10 µM (ACHN) was 90.6%. The growth at 10 µM (EKVX) was 88.2%, the growth at 10 µM (UO-31) was 69.5% and the growth at 10 µM (DU-145) was 87%. It also gave a growth at 10 µM (SK-MEL-2) of 99.4%, a growth at 10 µM (CCRF-CEM) of 72% and a growth at 10 µM (Malme-3M) of 77.1%. It also gave a growth at 10 µM (RPMI-8226) of 58.6%.

Reference: ChEMBL document CHEMBL5230083, “Novel 2, 5-diketopiperazine derivatives as potent selective histone deacetylase 6 inhibitors: Rational design, synthesis and antiproliferative activity” (Eur J Med Chem, 2020)
